Measured values as given in article PMC2736347 (The Journal of organic chemistry, 2009).
Converted amounts (≈) assume the structure as drawn. “Also recorded” adds a separate entry of the source. Read-outs that look alike come from different tables or passages of the source.

What was measured:
SIRT1 = target: T1, SIRT1 (Homo sapiens, UniProt Q96EB6); assay: Secondary SIRT1 inhibitory assay; format: biochemical; conditions: read-out: SIRT1 IC50 ± SE; second assay system
T1 sequence (Q96EB6 1-747): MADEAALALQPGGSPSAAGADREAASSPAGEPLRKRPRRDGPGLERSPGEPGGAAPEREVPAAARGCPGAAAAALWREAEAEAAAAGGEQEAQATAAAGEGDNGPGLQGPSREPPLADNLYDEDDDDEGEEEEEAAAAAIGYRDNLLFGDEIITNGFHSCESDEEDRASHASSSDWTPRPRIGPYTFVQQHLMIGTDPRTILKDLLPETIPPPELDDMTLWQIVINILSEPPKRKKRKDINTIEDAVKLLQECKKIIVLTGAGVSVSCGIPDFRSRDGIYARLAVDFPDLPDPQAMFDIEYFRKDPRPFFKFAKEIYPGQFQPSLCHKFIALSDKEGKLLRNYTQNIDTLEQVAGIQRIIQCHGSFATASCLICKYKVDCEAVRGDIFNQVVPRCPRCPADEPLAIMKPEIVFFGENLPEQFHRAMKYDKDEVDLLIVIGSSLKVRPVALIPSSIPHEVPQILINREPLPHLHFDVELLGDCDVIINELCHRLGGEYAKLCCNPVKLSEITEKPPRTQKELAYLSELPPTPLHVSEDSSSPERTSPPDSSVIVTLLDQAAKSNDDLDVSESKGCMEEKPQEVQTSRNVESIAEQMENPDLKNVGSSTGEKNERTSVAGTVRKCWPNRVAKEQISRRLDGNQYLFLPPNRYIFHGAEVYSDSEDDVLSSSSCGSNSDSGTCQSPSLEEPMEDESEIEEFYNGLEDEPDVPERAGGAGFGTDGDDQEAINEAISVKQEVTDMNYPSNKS

SIRT2 [1] = target: T2, SIRT2 (Homo sapiens, UniProt Q8IXJ6); assay: Secondary SIRT2 inhibitory assay; format: biochemical; conditions: second assay system; for IC50: read-out: SIRT2 IC50 ± SE
T2 sequence (Q8IXJ6 1-389): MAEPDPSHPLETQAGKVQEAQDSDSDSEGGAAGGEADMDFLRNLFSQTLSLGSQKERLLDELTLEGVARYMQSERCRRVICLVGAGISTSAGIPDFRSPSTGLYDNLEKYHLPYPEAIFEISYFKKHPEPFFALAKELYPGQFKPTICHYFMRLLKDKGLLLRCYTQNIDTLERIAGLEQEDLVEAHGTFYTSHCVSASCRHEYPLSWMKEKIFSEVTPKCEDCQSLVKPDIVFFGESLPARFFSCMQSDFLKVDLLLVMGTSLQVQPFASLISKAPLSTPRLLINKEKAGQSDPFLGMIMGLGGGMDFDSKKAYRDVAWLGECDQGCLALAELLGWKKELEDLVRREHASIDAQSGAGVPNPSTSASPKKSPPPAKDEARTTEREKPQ

Candida albicans = conditions: 100 µg/disk; cited from earlier work
Artemia salina = conditions: cited from earlier work
Biomphalaria glabrata = conditions: cited from earlier work
SIRT2 [2] = target: T2, SIRT2; assay: Initial SIRT2 inhibitory assay; format: biochemical
Summary of the method: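 Reactions contained 50 µM fluor de Lys substrate, 270 nM SIRT2 and 1 mM NAD, with or without test compound, in Buffer A (25 mM Tris-HCl pH 8.0, 137 mM NaCl, 2.7 mM KCl, 1 mM MgCl2). Blanks lacked NAD. After 2 h at 37°, reactions were stopped with 2.7 mg/mL trypsin in Buffer A and developed for 20 min. Fluorescence was read at ex 360/em 460 nm.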

sodium channels = assay: Sodium channel blocking assay in neuro-2a cells; format: cell-based, mouse
[3] = tested on: NCI-H460 lung tumor cells; assay: Cytotoxicity assay; format: cell-based; conditions: human lung H-460
Summary of the method: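 NCI-H460 cells were seeded at 6000 cells/well in 96-well plates and dosed 24 h later. The test compound was dissolved in DMSO and diluted into medium without fetal bovine serum, with DMSO below 0.5% final. Viability was read by MTT reduction.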

SIRT2 [4] = target: T2, SIRT2; conditions: read-out: IC50 (SIRT2), reported; cited from earlier work

## (5R, 5’S)-tanikolide dimer [Compound 4]
SIRT1
  IC50: 28.8 ± 4.3 µM
SIRT2 [1]
  IC50: 2.4 ± 0.2 µM
  fold more potent to the SIRT2 isoform than to SIRT1: approximately 10 fold

## CCCCCCCCCCC[C@]1(CO)CCCC(=O)O1 [Compound 1, Tanikolide]
Candida albicans
  diameter zone inhibition: 13 mm
Artemia salina
  LC50 brine shrimp: 3.6 µg/mL (≈ 12.7 µM)
Biomphalaria glabrata
  LC50 snail: 9.0 µg/mL (≈ 31.6 µM)

## CCCCCCCCCCCC(O)(CO)CCCC(=O)O (stereo not shown) [Compound 2, Tanikolide seco acid]
SIRT2 [2]; highest concentration tested 50 µM
  SIRT2 inhibitory activity: inactive
Sodium channels; highest concentration tested 10 µM
  sodium channel blocking activity: inactive
[3]; at 9.9 µM
  cytotoxicity to H-460 cell line: moderately toxic; also recorded: moderate cytotoxicity

## O=c1oc2ccccc2c2oc3cc(O)c(O)cc3c12 [8,9-dihydroxybenzo-[4,5]furo[3,2-c]chromen-6-one]
SIRT2 [4]
  IC50: 45 µM

## (5S, 5’S)-tanikolide dimer [ent-5]
SIRT1
  IC50: 34.5 ± 3.5 µM
SIRT2 [1]
  IC50: 3.1 ± 0.3 µM
  fold more potent to the SIRT2 isoform than to SIRT1: approximately 10 fold

## (5R, 5’R)-tanikolide dimer [Compound 3]
SIRT2 [2]; read-out: IC50 against SIRT2, initial assay format
  IC50: 176 nM
SIRT1
  IC50: 36.4 ± 8.1 µM
SIRT2 [1]; listed as 5
  IC50: 3.3 ± 0.2 µM
SIRT2 [1]
  fold more potent to the SIRT2 isoform than to SIRT1: approximately 10 fold
Sodium channels; at 5.2 µM
  inhibition in sodium channel blocking assay: 54%
[3]; at 10 µM
  cytotoxicity to H-460 cell line: did not have any activity
